Values after ≈ are worked out from the molar mass of the structure shown.
How the values were obtained:
Type in all cases: functional
Klebsiella aerogenes [1] = test: Antibacterial activity against Enterobacter aerogenes isolated from patient with diabetic foot infection assessed as percent resistant isolates after 18 to 24 hrs by broth microdilution method
Summary of the method: (§1)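 Aerobes subcultured on Trypticase soy blood agar, then broth microdilution in cation-adjusted Mueller-Hinton broth. Trays prepared in-house with twofold dilutions and stored at −70°C. Overnight colonies suspended to about 5 × 10^5 CFU/ml final. Read after 18 to 24 h at 37°C. QC strains included S. aureus ATCC 29213 and E. coli ATCC 25922.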

[2] = tested on: Staphylococcus epidermidis; test: Antibacterial activity against Staphylococcus epidermidis isolated from patient with diabetic foot infection after 18 to 24 hrs by broth microdilution method
Summary of the method: (§2)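 Isolates were subcultured on Trypticase soy blood agar and tested by broth microdilution in cation-adjusted Mueller-Hinton broth. In-house trays of twofold drug dilutions were stored at −70°C. Overnight colonies gave a final inoculum of about 5 × 10^5 CFU/ml. Plates were read after 18 to 24 h at 37°C.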

[3] = tested on: Staphylococcus lugdunensis; test: Antibacterial activity against Staphylococcus lugdunensis isolated from patient with diabetic foot infection after 18 to 24 hrs by broth microdilution method
Summary of the method: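 Subcultured on Trypticase soy blood agar, then broth microdilution in cation-adjusted Mueller-Hinton broth. Trays were made in-house with serial twofold drug dilutions and stored at −70°C. Inoculum was colonies from overnight growth, final approximately 5 × 10^5 CFU/ml. MIC was read after 18 to 24 h at 37°C. QC strains: S. aureus ATCC 29213 and E. coli ATCC 25922.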

Streptococcus agalactiae [4] = test: Antibacterial activity against Streptococcus agalactiae isolated from patient with diabetic foot infection after 18 to 24 hrs by broth microdilution method
Summary of the method: (§3)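 Streptococcal isolates were subcultured on Trypticase soy blood agar. Broth microdilution used cation-adjusted Mueller-Hinton broth with lysed horse blood, in in-house trays of serial twofold drug dilutions stored at −70°C. Overnight colonies were suspended to a final inoculum of approximately 5 × 10^5 CFU/ml. MIC was read after 18 to 24 h incubation at 37°C.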

[5] = tested on: Streptococcus dysgalactiae subsp. equisimilis; test: Antibacterial activity against Streptococcus dysgalactiae subsp. equisimilis isolated from patient with diabetic foot infection after 18 to 24 hrs by broth microdilution method; summary of the method: as §3
Staphylococcus aureus = test: Antibacterial activity against methicillin-sensitive Staphylococcus aureus isolated from patient with diabetic foot infection assessed as percent resistant isolates after 18 to 24 hrs by broth microdilution method
Summary of the method: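 Isolates grown on Trypticase soy blood agar, then tested by broth microdilution in unsupplemented cation-adjusted Mueller-Hinton broth. In-house trays held serial twofold drug dilutions and were stored at −70°C. Overnight colonies were suspended to a final inoculum near 5 × 10^5 CFU/ml, and trays read after 18–24 h at 37°C. QC strains: S. aureus ATCC 29213, E. coli ATCC 25922.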

[6] = tested on: Staphylococcus epidermidis; test: Antibacterial activity against Staphylococcus epidermidis isolated from patient with diabetic foot infection assessed as percent resistant isolates after 18 to 24 hrs by broth microdilution method; summary of the method: as §1
[7] = tested on: Staphylococcus haemolyticus; test: Antibacterial activity against Staphylococcus haemolyticus isolated from patient with diabetic foot infection assessed as percent resistant isolates after 18 to 24 hrs by broth microdilution method
[8] = tested on: Staphylococcus lugdunensis; test: Antibacterial activity against Staphylococcus lugdunensis isolated from patient with diabetic foot infection assessed as percent resistant isolates after 18 to 24 hrs by broth microdilution method; summary of the method: as §1
Streptococcus agalactiae [9] = test: Antibacterial activity against Streptococcus agalactiae isolated from patient with diabetic foot infection assessed as percent resistant isolates after 18 to 24 hrs by broth microdilution method
Summary of the method: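 Streptococci subcultured on Trypticase soy blood agar and tested by broth microdilution in cation-adjusted Mueller-Hinton broth with lysed horse blood. In-house twofold dilution trays stored at −70°C. About 5 × 10^5 CFU/ml final inoculum from overnight colonies. Read after 18 to 24 h at 37°C.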

Klebsiella aerogenes [10] = test: Antibacterial activity against Enterobacter aerogenes isolated from patient with diabetic foot infection after 18 to 24 hrs by broth microdilution method; summary of the method: as §2
Enterobacter cloacae = test: Antibacterial activity against Enterobacter cloacae isolated from patient with diabetic foot infection after 18 to 24 hrs by broth microdilution method; summary of the method: as §2
Klebsiella oxytoca = test: Antibacterial activity against Klebsiella oxytoca isolated from patient with diabetic foot infection after 18 to 24 hrs by broth microdilution method; summary of the method: as §2
Klebsiella pneumoniae = test: Antibacterial activity against Klebsiella pneumoniae isolated from patient with diabetic foot infection after 18 to 24 hrs by broth microdilution method; summary of the method: as §2
Proteus vulgaris = test: Antibacterial activity against Proteus vulgaris isolated from patient with diabetic foot infection after 18 to 24 hrs by broth microdilution method; summary of the method: as §2
Providencia rettgeri = test: Antibacterial activity against Proteus rettgeri isolated from patient with diabetic foot infection after 18 to 24 hrs by broth microdilution method; summary of the method: as §2
Pseudomonas aeruginosa [11] = test: Antibacterial activity against Pseudomonas aeruginosa isolated from patient with diabetic foot infection after 18 to 24 hrs by broth microdilution method; summary of the method: as §2
[12] = tested on: Corynebacterium aurimucosum; test: Antibacterial activity against Corynebacterium aurimucosum isolated from patient with diabetic foot infection after 48 hrs by broth microdilution method
Summary of the method: (§4)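 Isolates were subcultured on Trypticase soy blood agar. Broth microdilution used cation-adjusted Mueller-Hinton broth with lysed horse blood, in-house trays of twofold drug dilutions stored at −70°C. Colonies from overnight growth gave a final inoculum of about 5 × 10^5 CFU/ml. Trays were read after 18 to 24 h at 37°C, up to 48 h for some strains.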

Corynebacterium accolens [13] = test: Antibacterial activity against Corynebacterium accolens isolated from patient with diabetic foot infection after 48 hrs by broth microdilution method; summary of the method: as §4
Corynebacterium xerosis [14] = test: Antibacterial activity against Corynebacterium xerosis isolated from patient with diabetic foot infection after 48 hrs by broth microdilution method; summary of the method: as §4
Pseudomonas aeruginosa [15] = test: Antibacterial activity against Pseudomonas aeruginosa isolated from patient with diabetic foot infection assessed as percent resistant isolates after 18 to 24 hrs by broth microdilution method; summary of the method: as §1
[16] = tested on: Corynebacterium aurimucosum; test: Antibacterial activity against Corynebacterium aurimucosum isolated from patient with diabetic foot infection assessed as percent resistant isolates after 48 hrs by broth microdilution method
Summary of the method: (§5)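 Isolates subcultured on Trypticase soy blood agar. Broth microdilution in cation-adjusted Mueller-Hinton broth with lysed horse blood, using in-house twofold dilution trays stored at −70°C. Inoculum from overnight colonies at about 5 × 10^5 CFU/ml final. Read after 18 to 24 h at 37°C, up to 48 h for some Corynebacterium strains.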

Corynebacterium striatum = test: Antibacterial activity against Corynebacterium striatum isolated from patient with diabetic foot infection assessed as percent resistant isolates after 48 hrs by broth microdilution method; summary of the method: as §5
Corynebacterium accolens [17] = test: Antibacterial activity against Corynebacterium accolens isolated from patient with diabetic foot infection assessed as percent resistant isolates after 48 hrs by broth microdilution method; summary of the method: as §5
Corynebacterium simulans = test: Antibacterial activity against Corynebacterium simulans isolated from patient with diabetic foot infection assessed as percent resistant isolates after 48 hrs by broth microdilution method; summary of the method: as §5
Corynebacterium xerosis [18] = test: Antibacterial activity against Corynebacterium xerosis isolated from patient with diabetic foot infection assessed as percent resistant isolates after 48 hrs by broth microdilution method; summary of the method: as §5

SMILES	Activity (Klebsiella aerogenes [1]) [%]	MIC50 [2] [µg/mL]	MIC90 [2] [µg/mL]	MIC50 [3] [µg/mL]	MIC90 [3] [µg/mL]	MIC50 (Streptococcus agalactiae [4]) [µg/mL]	MIC90 (Streptococcus agalactiae [4]) [µg/mL]	MIC50 [5] [µg/mL]	MIC90 [5] [µg/mL]	Activity (Staphylococcus aureus) [%]	Activity [6] [%]	Activity [7] [%]	Activity [8] [%]	Activity (Streptococcus agalactiae [9]) [%]	MIC50 (Klebsiella aerogenes [10]) [µg/mL]	MIC90 (Klebsiella aerogenes [10]) [µg/mL]	MIC50 (Enterobacter cloacae) [µg/mL]	MIC90 (Enterobacter cloacae) [µg/mL]	MIC50 (Klebsiella oxytoca) [µg/mL]	MIC90 (Klebsiella oxytoca) [µg/mL]	further results
C[C@@H](O)[C@H]1C(=O)N2C(C(=O)O)=C(S[C@@H]3CN[C@H](C(=O)Nc4cccc(C(=O)O)c4)C3)[C@H](C)[C@H]12 [ERTAPENEM]	0	2 (≈ 4.21 µM)	8 (≈ 16.8 µM)	0.5 (≈ 1.05 µM)	1 (≈ 2.1 µM)	0.06 (≈ 0.126 µM)	0.06 (≈ 0.126 µM)	≤ 0.015	≤ 0.015	0	67	73	0	0	0.06 (≈ 0.126 µM)	0.5 (≈ 1.05 µM)	0.06 (≈ 0.126 µM)	0.5 (≈ 1.05 µM)	≤ 0.015	≤ 0.015	MIC50 (Klebsiella pneumoniae): ≤ 0.015 µg/mL; MIC90 (Klebsiella pneumoniae): ≤ 0.015 µg/mL; MIC50 (Proteus vulgaris): ≤ 0.015 µg/mL; MIC90 (Proteus vulgaris): 0.25 µg/mL (≈ 0.526 µM); MIC50 (Providencia rettgeri): ≤ 0.015 µg/mL; MIC90 (Providencia rettgeri): 0.25 µg/mL (≈ 0.526 µM); MIC50 (Pseudomonas aeruginosa [11]): 8 µg/mL (≈ 16.8 µM); MIC90 (Pseudomonas aeruginosa [11]): 32 µg/mL (≈ 67.3 µM); MIC50 [12]: 1 µg/mL (≈ 2.1 µM); MIC90 [12]: 32 µg/mL (≈ 67.3 µM); MIC50 (Corynebacterium accolens [13]): 0.5 µg/mL (≈ 1.05 µM); MIC90 (Corynebacterium accolens [13]): 1 µg/mL (≈ 2.1 µM); MIC50 (Corynebacterium xerosis [14]): 0.5 µg/mL (≈ 1.05 µM); MIC90 (Corynebacterium xerosis [14]): 1 µg/mL (≈ 2.1 µM)
C[C@@H](O)[C@H]1C(=O)N2C(C(=O)O)=C(SCCNC=N)C[C@H]12 [IMIPENEM ANHYDROUS]	0	0.125 (≈ 0.418 µM)	0.5 (≈ 1.67 µM)	0.03 (≈ 0.1 µM)	0.06 (≈ 0.2 µM)	≤ 0.015	≤ 0.015	≤ 0.015	≤ 0.015	0	67	73	0	0	1 (≈ 3.34 µM)	2 (≈ 6.68 µM)	1 (≈ 3.34 µM)	2 (≈ 6.68 µM)	0.25 (≈ 0.835 µM)	1 (≈ 3.34 µM)	Activity (Pseudomonas aeruginosa [15]): 13%; Activity [16]: 30%; Activity (Corynebacterium striatum): 0%; Activity (Corynebacterium accolens [17]): 0%; Activity (Corynebacterium simulans): 0%; Activity (Corynebacterium xerosis [18]): 0%; MIC50 (Klebsiella pneumoniae): 0.25 µg/mL (≈ 0.835 µM); MIC90 (Klebsiella pneumoniae): 1 µg/mL (≈ 3.34 µM); MIC50 (Proteus vulgaris): 0.5 µg/mL (≈ 1.67 µM); MIC90 (Proteus vulgaris): 4 µg/mL (≈ 13.4 µM); MIC50 (Providencia rettgeri): 0.5 µg/mL (≈ 1.67 µM); MIC90 (Providencia rettgeri): 4 µg/mL (≈ 13.4 µM); MIC50 (Pseudomonas aeruginosa [11]): 2 µg/mL (≈ 6.68 µM); MIC90 (Pseudomonas aeruginosa [11]): 8 µg/mL (≈ 26.7 µM); MIC50 [12]: 0.25 µg/mL (≈ 0.835 µM); MIC90 [12]: 32 µg/mL (≈ 107 µM); MIC50 (Corynebacterium accolens [13]): 0.03 µg/mL (≈ 0.1 µM); MIC90 (Corynebacterium accolens [13]): 0.125 µg/mL (≈ 0.418 µM); MIC50 (Corynebacterium xerosis [14]): 0.03 µg/mL (≈ 0.1 µM); MIC90 (Corynebacterium xerosis [14]): 0.125 µg/mL (≈ 0.418 µM)
C[C@@H](O)[C@H]1C(=O)N2C(C(=O)O)=C(S[C@@H]3CN[C@H](C(=O)N(C)C)C3)[C@H](C)[C@H]12 [MEROPENEM]	0	1 (≈ 2.61 µM)	4 (≈ 10.4 µM)	0.25 (≈ 0.652 µM)	0.5 (≈ 1.3 µM)	0.06 (≈ 0.156 µM)	0.06 (≈ 0.156 µM)	≤ 0.015	≤ 0.015	0	67	73	0	0	0.06 (≈ 0.156 µM)	0.5 (≈ 1.3 µM)	0.06 (≈ 0.156 µM)	0.5 (≈ 1.3 µM)	0.03 (≈ 0.0782 µM)	0.06 (≈ 0.156 µM)	Activity (Pseudomonas aeruginosa [15]): 7%; Activity [16]: 20%; Activity (Corynebacterium striatum): 0%; Activity (Corynebacterium accolens [17]): 0%; Activity (Corynebacterium simulans): 0%; Activity (Corynebacterium xerosis [18]): 0%; MIC50 (Klebsiella pneumoniae): 0.03 µg/mL (≈ 0.0782 µM); MIC90 (Klebsiella pneumoniae): 0.06 µg/mL (≈ 0.156 µM); MIC50 (Proteus vulgaris): 0.06 µg/mL (≈ 0.156 µM); MIC90 (Proteus vulgaris): 0.125 µg/mL (≈ 0.326 µM); MIC50 (Providencia rettgeri): 0.06 µg/mL (≈ 0.156 µM); MIC90 (Providencia rettgeri): 0.125 µg/mL (≈ 0.326 µM); MIC50 (Pseudomonas aeruginosa [11]): 0.5 µg/mL (≈ 1.3 µM); MIC90 (Pseudomonas aeruginosa [11]): 4 µg/mL (≈ 10.4 µM); MIC50 [12]: 1 µg/mL (≈ 2.61 µM); MIC90 [12]: 16 µg/mL (≈ 41.7 µM); MIC50 (Corynebacterium accolens [13]): 0.125 µg/mL (≈ 0.326 µM); MIC90 (Corynebacterium accolens [13]): 0.25 µg/mL (≈ 0.652 µM); MIC50 (Corynebacterium xerosis [14]): 0.125 µg/mL (≈ 0.326 µM); MIC90 (Corynebacterium xerosis [14]): 0.25 µg/mL (≈ 0.652 µM)

Reference: ChEMBL document CHEMBL1153560, “In vitro activities of doripenem and six comparator drugs against 423 aerobic and anaerobic bacterial isolates from infected diabetic foot wounds” (2008)
